Assay results: ChEMBL document CHEMBL4765431, “Novel phthalide derivatives: Synthesis and anti-inflammatory activity in vitro and in vivo” (Eur J Med Chem, 2020)
The source made the active and inactive calls. The calls are words filed in the database; no cut-off is given here.

Legend:
Rattus norvegicus [1] = assay: Antiarthritic activity in Sprague-Dawley rat model of arthritis assessed as reduction in CFA-induced cartilage destruction at 40 mg/kg, ig […] and measured every 3 days by H and E staining based histopathological analysis; assay type: functional, organism-based
RAW264.7 [2] = assay: Activation of Nrf2/HO-1 signalling pathway in mouse RAW264.7 cells assessed as inhibition of LPS-induced NO production at 2 uM preincubated for 1 hr in presence of NAC followed by LPS stimulation and measured after 24 hrs by Griess reagent-based assay; assay type: cell-based; details: time 25.0 hrs
Procedure, shortened: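 Cells pretreated 1 h with or without NAC 5 mM alongside 2 µM compound, then LPS 0.5 µg/mL for 24 h. Medium NO measured by Griess reagent. Means ± SD of three independent experiments.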

RAW264.7 [3] = assay: Activation of Nrf2/HO-1 signalling pathway in mouse RAW264.7 cells assessed as increase in Nrf2 nuclear translocation at 0.5 to 2 uM preincubated for 1 hr followed by LPS stimulation and measured after 6 hrs by DAPI staining based fluorescence microscopic analysis; assay type: cell-based; details: filed as activator, dose 0.5-2 µM, time 7.0 hrs
Procedure, shortened: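 Cells grown on glass coverslips, treated 1 h, then LPS 0.5 µg/mL for 6 h. Fixed in 4% paraformaldehyde 20 min at room temperature, blocked 1 h in TBS with 0.1% Triton X-100 and 5% BSA. Stained with anti-Nrf2 and FITC anti-rabbit IgG, nuclei with DAPI. Imaged by inverted fluorescence microscope.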

RAW264.7 [4] = assay: Cytotoxicity against mouse RAW264.7 cells assessed as reduction in cell viability at 20 uM incubated for 24 hrs by MTT assay; assay type: cell-based; details: raw264.7, 24 h
Procedure, shortened: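 RAW264.7 cells (1 × 10^4/well, used 24 h after seeding) exposed to 20 µM for 24 h. MTT (5 mg/mL stock) added for 4 h, supernatant removed, crystals dissolved in DMSO with 10–15 min shaking, absorbance at 492 nm.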

RAW264.7 [5] = assay: Inhibition of MAPK signalling activation in mouse RAW264.7 cells assessed as reduction in LPS-induced p38 phosphorylation at 0.5 to 2 uM preincubated for 1 hr followed by LPS stimulation by Western blotting analysis; assay type: cell-based; details: dose 0.5-2 µM, TDE = time-dependent effect
Procedure, shortened: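 Pretreatment 1 h with 0.5–2 µM, then LPS 0.5 µg/mL for 30 min. p-IκB, IκB, p-p65, p65, ERK, JNK, p38 and their phosphorylated forms, plus β-actin, detected by Western blot (RIPA lysis, SDS-PAGE, PVDF, primary 16 h at 4 °C, HRP secondary 1:5000, ECL).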

RAW264.7 [6] = assay: Inhibition of LPS-induced ROS generation in mouse RAW264.7 cells at 0.5 to 2 uM preincubated for 1 hr followed by LPS stimulation and measured after 6 hrs by DCFH-DA staining based flow cytometry analysis; assay type: functional, cell-based; details: dose 0.5-2 µM, time 7.0 hrs
Procedure, shortened: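 RAW264.7 cells (1.5 × 10^6/well, grown 24 h) pretreated 1 h with 0.5, 1, 2 µM, then LPS 0.5 µg/mL for 6 h. Loaded with DCFH-DA 30 min at 37 °C, washed three times with cold serum-free medium or PBS. Intracellular ROS read by flow cytometry.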

RAW264.7 [7] = assay: Cytotoxicity against mouse RAW264.7 cells assessed as reduction in cell viability incubated for 24 hrs in absence of LPS by MTT assay; assay type: cell-based; details: RAW264.7, 24 h
RAW264.7 [8] = assay: Anti-inflammatory activity in mouse RAW264.7 cells assessed as inhibition of LPS-induced iNOS protein expression preincubated for 1 hr followed by LPS stimulation and measured after 24 hrs by Western blot analysis; assay type: functional, cell-based; details: dose 0.5-2 µM, time 25.0 hrs
Procedure, shortened: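 Cells pretreated 1 h with 0.5, 1, 2 µM, then LPS 0.5 µg/mL for 24 h. iNOS, COX-2 and β-actin detected by Western blot (RIPA lysis, PVDF, primary 16 h at 4 °C, HRP secondary, ECL). Blots representative of three separate experiments.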

Rattus norvegicus [9] = assay: Antiarthritic activity in Sprague-Dawley rat model of arthritis assessed as reduction in CFA-induced inflammatory cell infiltration at 40 mg/kg, ig administered daily for 28 days starting from 14 days post-immunization and measured every 3 days by H and E staining based histopathological analysis; assay type: functional, organism-based; details: time 28.0 day
Procedure, shortened: (§1)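 AA rats (male SD, CFA intradermal into right hind paw) dosed intragastrically once daily at 20 or 40 mg/kg from day 14 to day 28. Killed after 29 days. Ankle joints fixed in 4% neutral buffered paraformaldehyde, decalcified in 10% EDTA, sectioned and H&E stained. Scored for synovial hyperplasia, inflammatory cell infiltration and cartilage destruction.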

RAW264.7 [10] = assay: Activation of Nrf2/HO-1 signalling pathway in mouse RAW264.7 cells assessed as increase in HO-1 protein expression at 0.5 to 2 uM preincubated for 1 hr followed by LPS stimulation and measured after 24 hrs by Western blotting analysis; assay type: cell-based; details: filed as activator, dose 0.5-2 µM, time 25.0 hrs
Procedure, shortened: (§2)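 RAW264.7 cells (2 × 10^6/well, grown 24 h) pretreated 1 h with 0.5, 1, 2 µM, then LPS 0.5 µg/mL for 24 h. Lysed in RIPA with PMSF and phosphatase inhibitors, SDS-PAGE, PVDF transfer. Primary antibodies (anti-Nrf2 or anti-HO-1) 16 h at 4 °C, HRP secondary 1:5000 1 h at room temperature, ECL detection. β-actin used for normalization.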

Rattus norvegicus [11] = assay: Antiarthritic activity in Sprague-Dawley rat model of arthritis assessed as reduction in CFA-induced inflammatory cell infiltration at 20 mg/kg, ig administered daily for 28 days starting from 14 days post-immunization and measured every 3 days by H and E staining based histopathological analysis; assay type: functional, organism-based; details: time 28.0 day; procedure, shortened: as §1
Rattus norvegicus [12] = assay: Antiarthritic activity in Sprague-Dawley rat model of arthritis assessed as reduction in CFA-induced cartilage destruction at 20 mg/kg, […] and measured every 3 days by H and E staining based histopathological analysis; assay type: functional, organism-based
RAW264.7 [13] = assay: Antiinflammatory activity in mouse RAW264.7 cells assessed as inhibition of LPS-induced nitric oxide production preincubated for 1 hr followed by LPS stimulation and measured after 24 hrs by Griess reagent-based assay; assay type: functional, cell-based
RAW264.7 [14] = assay: Antiinflammatory activity in mouse RAW264.7 cells assessed as inhibition of LPS-induced nitric oxide production at 10 uM preincubated for 1 hr followed by LPS stimulation and measured after 24 hrs by Griess reagent-based assay relative to control; assay type: functional; details: time 25 hrs
Procedure, shortened: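 RAW264.7 cells (7 × 10^4/well, used 24 h after seeding) in DMEM with 10% heat-inactivated FBS, 37 °C, 5% CO2. Pretreated 1 h with compound (10 µM screen; 0.625–10 µM dose series), then LPS 0.5 µg/mL for 24 h. Supernatant mixed 1:1 with Griess reagent, 15 min at room temperature, absorbance read at […].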

Rattus norvegicus [15] = assay: Antiarthritic activity in Sprague-Dawley rat model of CFA-induced arthritis assessed as reduction in paw swelling at 20 to 40 mg/kg, […] and measured every 3 days; assay type: functional, organism-based; details: dose 20-40 mg/kg
RAW264.7 [16] = assay: Activation of Nrf2/HO-1 signalling pathway in mouse RAW264.7 cells assessed as increase in nuclear Nrf2 protein expression at 0.5 to 2 uM preincubated for 1 hr followed by LPS stimulation and measured after 24 hrs by Western blotting analysis; assay type: cell-based; details: filed as activator, dose 0.5-2 µM, time 25.0 hrs; procedure, shortened: as §2

IC50 (RAW264.7 [13]): 760 nM
Compound: COc1cc(OC)c2c(c1)C(C(O)c1ccc(OCc3ccc(F)cc3)cc1)OC2=O (stereo unspecified)
Activity (Rattus norvegicus [1]): Active
Activity (RAW264.7 [2]): inactive
Activity (RAW264.7 [3]): Active
Activity (RAW264.7 [4]): Non-Toxic
inhibition (RAW264.7 [5]): Tde
inhibition (RAW264.7 [6]): inactive
IC50 (RAW264.7 [7]): > 40000 nM
inhibition (RAW264.7 [8]): Dose-dependent effect
Activity (Rattus norvegicus [9]): Active
Activity (RAW264.7 [10]): Active
Activity (Rattus norvegicus [11]): Active
Activity (Rattus norvegicus [12]): Active
inhibition at 10 µM (RAW264.7 [14]): 95.2%
Activity (Rattus norvegicus [15]): Active
Activity (RAW264.7 [16]): Active
